Experimental data from ChEMBL document CHEMBL3351768, “7-(4-Alkylidenylpiperidinyl)-quinolone bacterial topoisomerase inhibitors” (2014).
Converted amounts (≈) assume the structure as drawn.

Assays:
Format in all cases: functional
Streptococcus pneumoniae [1] = assay: Antibacterial activity against ciprofloxacin-susceptible Streptococcus pneumoniae ATCC49619 by broth microdilution method
In short: (§1)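 MIC by broth microdilution following CLSI M07-A9 guidelines for aerobically growing bacteria. Where a compound was tested more than once, across several test dates or batches, the modal MIC is reported.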

Streptococcus pneumoniae [2] = assay: Antibacterial activity against ciprofloxacin-resistant Streptococcus pneumoniae OC6578 clinical isolate by broth microdilution method
Staphylococcus aureus [3] = assay: Antibacterial activity against ciprofloxacin-susceptible Staphylococcus aureus OC4172 by broth microdilution method; in short: as §1
Streptococcus pneumoniae [4] = assay: Antibacterial activity against ciprofloxacin-resistant Streptococcus pneumoniae OC6608 clinical isolate by broth microdilution method
Streptococcus pneumoniae [5] = assay: Antibacterial activity against ciprofloxacin-resistant Streptococcus pneumoniae OC5465 clinical isolate by broth microdilution method
Staphylococcus aureus [6] = assay: Antibacterial activity against methicillin-resistant Staphylococcus aureus OC2805 by broth microdilution method
In short: (§2)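 Broth microdilution MIC per CLSI M07-A9 guidelines for aerobically growing bacteria. Where a compound was tested several times (multiple test dates and batches), the modal MIC is reported.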

[7] = system: Staphylococcus epidermidis; assay: Antibacterial activity against methicillin-resistant Staphylococcus epidermidis OC5340 by broth microdilution method; in short: as §2
Escherichia coli = assay: Antibacterial activity against Escherichia coli ATCC 25922 by broth microdilution method; in short: as §1

Row | SMILES | MIC (Streptococcus pneumoniae [1]) [µg/mL] | MIC (Streptococcus pneumoniae [2]) [µg/mL] | MIC (Staphylococcus aureus [3]) [µg/mL] | MIC (Streptococcus pneumoniae [4]) [µg/mL] | MIC (Streptococcus pneumoniae [5]) [µg/mL] | MIC (Staphylococcus aureus [6]) [µg/mL] | MIC [7] [µg/mL] | MIC (Escherichia coli) [µg/mL]
1 | COc1c(N2CCC(=C(Cl)CN(C)C)CC2)c(F)cc2c(=O)c(C(=O)O)cn(C3CC3)c12 | 0.5 (≈ 1.08 µM) | 8 (≈ 17.2 µM) | 0.25 (≈ 0.539 µM) | 8 (≈ 17.2 µM) | 2 (≈ 4.31 µM) |  |  | 
2 | NCC=C1CCN(c2nc3c(cc2F)c(=O)c(C(=O)O)cn3C2CC2)CC1 | 0.5 (≈ 1.34 µM) | 8 (≈ 21.5 µM) | 0.12 (≈ 0.322 µM) | 8 (≈ 21.5 µM) |  |  |  | 
3 | NCC(F)=C1CCN(c2nc3c(cc2F)c(=O)c(C(=O)O)cn3C2CC2)CC1 | 0.12 (≈ 0.307 µM) | 0.5 (≈ 1.28 µM) | 0.03 (≈ 0.0768 µM) | 2 (≈ 5.12 µM) | 1 (≈ 2.56 µM) |  |  | 
4 | CC(CN)=C1CCN(c2nc3c(cc2F)c(=O)c(C(=O)O)cn3C2CC2)CC1 | 0.12 (≈ 0.311 µM) | 1 (≈ 2.59 µM) | 0.06 (≈ 0.155 µM) | 0.25 (≈ 0.647 µM) | 1 (≈ 2.59 µM) |  |  | 
5 | NCC(Cl)=C1CCN(c2nc3c(cc2F)c(=O)c(C(=O)O)cn3C2CC2)CC1 | 0.12 (≈ 0.295 µM) | 0.25 (≈ 0.614 µM) | 0.06 (≈ 0.147 µM) | 1 (≈ 2.46 µM) | 1 (≈ 2.46 µM) |  |  | 
6 | NCC(F)=C1CCN(c2cc3c(cc2F)c(=O)c(C(=O)O)cn3C2CC2)CC1 | 0.06 (≈ 0.154 µM) | 1 (≈ 2.57 µM) | 0.03 (≈ 0.077 µM) |  |  |  |  | 
7 | CC(CN)=C1CCN(c2cc3c(cc2F)c(=O)c(C(=O)O)cn3C2CC2)CC1 | 1 (≈ 2.59 µM) | 2 (≈ 5.19 µM) | 0.12 (≈ 0.311 µM) | 8 (≈ 20.8 µM) | 8 (≈ 20.8 µM) |  |  | 
8 | NCC(Cl)=C1CCN(c2cc3c(cc2F)c(=O)c(C(=O)O)cn3C2CC2)CC1 | 0.12 (≈ 0.296 µM) | 0.5 (≈ 1.23 µM) | 0.03 (≈ 0.0739 µM) |  | 1 (≈ 2.46 µM) |  |  | 
9 | C[C@H]1COc2c(N3CCC(=C(Cl)CN)CC3)c(F)cc3c(=O)c(C(=O)O)cn1c23 | 0.03 (≈ 0.0711 µM) | 0.25 (≈ 0.593 µM) | ≤ 0.015 | 0.25 (≈ 0.593 µM) | 0.5 (≈ 1.19 µM) |  |  | 
10 | NCC(F)=C1CCN(c2c(F)cc3c(=O)c(C(=O)O)cn(C4CC4)c3c2OC(F)F)CC1 | 0.25 (≈ 0.549 µM) | 2 (≈ 4.39 µM) | 0.06 (≈ 0.132 µM) | 0.25 (≈ 0.549 µM) | 0.25 (≈ 0.549 µM) |  |  | 
11 | NCC(Cl)=C1CCN(c2c(F)cc3c(=O)c(C(=O)O)cn(C4CC4)c3c2OC(F)F)CC1 | 0.12 (≈ 0.254 µM) | 1 (≈ 2.12 µM) | 0.06 (≈ 0.127 µM) | 0.5 (≈ 1.06 µM) | 0.12 (≈ 0.254 µM) | 1 (≈ 2.12 µM) | 0.5 (≈ 1.06 µM) | 0.5 (≈ 1.06 µM)
12 | COc1c(N2CCC(=C(F)CN)CC2)c(F)cc2c(=O)c(C(=O)O)cn(C3CC3)c12 | 0.12 (≈ 0.286 µM) | 1 (≈ 2.38 µM) | 0.03 (≈ 0.0715 µM) | 0.5 (≈ 1.19 µM) | 0.5 (≈ 1.19 µM) |  |  | 
13 | COc1c(N2CCC(=C(C)CN)CC2)c(F)cc2c(=O)c(C(=O)O)cn(C3CC3)c12 | 0.12 (≈ 0.289 µM) | 0.25 (≈ 0.602 µM) | 0.03 (≈ 0.0722 µM) |  | 0.25 (≈ 0.602 µM) |  |  | 
14 | COc1c(N2CCC(=C(Cl)CN)CC2)c(F)cc2c(=O)c(C(=O)O)cn(C3CC3)c12 | 0.06 (≈ 0.138 µM) | 0.25 (≈ 0.574 µM) | ≤ 0.015 | 0.25 (≈ 0.574 µM) | 0.25 (≈ 0.574 µM) | 0.25 (≈ 0.574 µM) | 0.25 (≈ 0.574 µM) | 0.25 (≈ 0.574 µM)
15 | CNCC(Cl)=C1CCN(c2c(F)cc3c(=O)c(C(=O)O)cn(C4CC4)c3c2OC)CC1 | 0.06 (≈ 0.133 µM) | 0.5 (≈ 1.11 µM) | ≤ 0.015 | 0.25 (≈ 0.556 µM) | 0.25 (≈ 0.556 µM) | 0.5 (≈ 1.11 µM) | 0.5 (≈ 1.11 µM) | 0.5 (≈ 1.11 µM)
16 | COc1c(N2CCC(=C(Cl)CNC(C)C)CC2)c(F)cc2c(=O)c(C(=O)O)cn(C3CC3)c12 | 0.5 (≈ 1.05 µM) | 4 (≈ 8.37 µM) | 0.12 (≈ 0.251 µM) |  | 2 (≈ 4.18 µM) |  |  | 
17 | CCNCC(Cl)=C1CCN(c2c(F)cc3c(=O)c(C(=O)O)cn(C4CC4)c3c2OC)CC1 | 0.25 (≈ 0.539 µM) | 1 (≈ 2.16 µM) | 0.12 (≈ 0.259 µM) | 1 (≈ 2.16 µM) | 1 (≈ 2.16 µM) |  |  | 
18 | CC1COc2c(N3CCC(=C(F)CN)CC3)c(F)cc3c(=O)c(C(=O)O)cn1c23 (racemic) | 0.5 (≈ 1.23 µM) | 8 (≈ 19.7 µM) | 0.25 (≈ 0.617 µM) | 2 (≈ 4.93 µM) | 8 (≈ 19.7 µM) |  |  | 
19 | CC(CN)=C1CCN(c2c(F)cc3c(=O)c(C(=O)O)cn4c3c2OCC4C)CC1 (racemic) | 1 (≈ 2.49 µM) | > 16 | 0.5 (≈ 1.25 µM) | 4 (≈ 9.96 µM) | > 16 |  |  | 
20 | O=C(O)c1cn(C2CC2)c2cc(N3CCNCC3)c(F)cc2c1=O [CIPROFLOXACIN] | 1 (≈ 3.02 µM) |  | 0.12 (≈ 0.362 µM) |  |  |  | 8 (≈ 24.1 µM) | 
